Tests used:
[1] = system: HEK293 cells; test: MTT assay, cytotoxicity; type: cell-based, human; conditions: at a concentration of 100 μM; 72 h
Summary of the method: (§1)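 HEK293 cells kept in DMEM with 10% FBS plus penicillin/streptomycin, 37 °C, 5% CO2. Seeded at 2 × 10^5 cells/mL and grown 24 h, then exposed 72 h to test compound in DMSO (final DMSO below 0.5%) at various concentrations. MTT (5 mg/mL solution) added for 4 h; formazan dissolved in DMSO, A540 read; viability expressed as percent of untreated control cells.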

[2] = biological target: T1, S. aureus ThrRS (Staphylococcus aureus, UniProt Q2FXP7); test: In vitro aminoacylation assay; type: biochemical; conditions: read-out: inhibition of S. aureus ThrRS
T1 sequence (Q2FXP7 1-645): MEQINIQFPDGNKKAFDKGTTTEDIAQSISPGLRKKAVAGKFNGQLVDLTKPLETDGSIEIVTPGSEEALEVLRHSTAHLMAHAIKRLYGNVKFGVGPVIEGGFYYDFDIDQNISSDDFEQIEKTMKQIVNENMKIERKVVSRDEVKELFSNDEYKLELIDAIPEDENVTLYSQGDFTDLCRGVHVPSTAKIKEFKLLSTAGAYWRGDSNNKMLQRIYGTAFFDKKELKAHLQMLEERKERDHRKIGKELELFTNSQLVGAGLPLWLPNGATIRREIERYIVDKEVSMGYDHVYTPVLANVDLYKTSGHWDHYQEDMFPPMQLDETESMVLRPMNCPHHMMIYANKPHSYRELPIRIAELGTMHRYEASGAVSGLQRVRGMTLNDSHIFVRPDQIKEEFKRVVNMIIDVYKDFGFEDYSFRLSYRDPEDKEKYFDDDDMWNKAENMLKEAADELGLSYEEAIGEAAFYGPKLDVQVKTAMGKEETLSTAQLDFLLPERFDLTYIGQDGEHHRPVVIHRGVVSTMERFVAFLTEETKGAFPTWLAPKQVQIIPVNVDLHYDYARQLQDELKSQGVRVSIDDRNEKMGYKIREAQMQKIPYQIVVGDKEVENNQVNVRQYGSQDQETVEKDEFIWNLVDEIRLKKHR
Summary of the method: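 S. aureus ThrRS expressed in E. coli BL21(DE3)pLysS (0.25 mM IPTG, 3 h, 37 °C), purified on DEAE then heparin columns. Started with 10 mM ATP; 10 min, 37 °C; TCA-precipitated on filters, scintillation-counted; at least duplicates.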

[3] = MTT assay, cytotoxicity; type: cell-based, human; conditions: human, HEK293 cells
Summary of the method: as §1

| SMILES | cytotoxicity toward HEK293 [1] | inhibition at 100 µM [2] [%] | EC50 at 72 h [3] [µM] | decrease of the growth of HEK293 cells [1] [%] |
| --- | --- | --- | --- | --- |
| COc1ccc(C(=O)CSc2nc3ccc([N+](=O)[O-])cc3s2)cc1 [compound 1, 1-(4-methoxy-phenyl)-2-(6-nitro-benzothiazol-2-ylsulfanyl)-ethanone] | not cytotoxic | 88.5 | – | – |
| Cc1ccc([N+](=O)[O-])cc1NC(=O)COc1ccccc1C(C)(C)C [compound 2, 2-(2-tert-butyl-phenoxy)-N-(2-methyl-5-nitro-phenyl)-acetamide] | not cytotoxic | 85.6 | – | – |
| CCOC(=O)c1c(-c2ccc(Cl)cc2)csc1NC(=O)CN1CC(C)OC(C)C1 (stereo not drawn) [compound 8, 4-(4-chloro-phenyl)-2-[2-(2,6-dimethyl-morpholin-4-yl)-acetylamino]-thiophene-3-carboxylic acid ethyl ester] | not cytotoxic | 78.3 | – | – |
| Cc1cc(I)ccc1N1C(=O)CC(Sc2ncccc2C(=O)O)C1=O (stereo not drawn) [compound 11, 2-[1-(4-iodo-2-methyl-phenyl)-2,5-dioxo-pyrrolidin-3-ylsulfanyl]-nicotinic acid] | – | 78.6 | > 100 | 30 |
